Laboratory results from paper PMC2191014 (The Journal of Experimental Medicine, 1993).
Non-standard residues stand in square brackets, D forms with d. Residues, ends and D or L forms follow the SMILES beside them.

What was measured:
NOD mice [1] = assay: Mortality and hypersensitivity during chronic treatment, first experiment; assay type: in vivo, mouse (NOD); conditions: after 10-18 wk of treatment; 500 nmol chronic
Summary of the method: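 Female NOD mice from 3 wk of age got 500 nmol test peptide in HBSS, i.p. and s.c. at multiple sites. Schedule: five times/week for 3 wk, five times/week for a further 3 wk, then twice weekly to 22-23 wk. Groups: 18 test-peptide, 12 nonblocking-peptide and 18 HBSS-only mice.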

[2] = Peptide-specific antibodies in mice of the Fig. 3 B experiment; assay type: in vivo, mouse (NOD); conditions: data not shown
Summary of the method: (§1)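 ELISA on sera of individual chronically peptide-treated NOD mice at several time points. Wells were coated with 250 ng peptide in PBS at 4°C overnight and blocked with 2% BSA, 37°C, 30 min. Diluted sera ran 1 h at 37°C, then phosphatase-conjugated anti-mouse Ig, IgG or IgM (1:500) 2 h at 37°C. p-Nitrophenyl phosphate (1 mg/ml) ran 45 min, read at OD 405. Uncoated-well background was subtracted from duplicate means.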

[3] = Peptide-specific antibodies by ELISA in sera of chronically treated mice; assay type: in vivo, mouse (NOD); conditions: for peptide-specific IgG antibodies / peptide-specific IgM antibodies: ELISA, sera of chronically treated mice
Summary of the method: as §1

NOD mice [4] = assay: Mortality and symptoms during chronic treatment, second experiment; assay type: in vivo, mouse (NOD)
Summary of the method: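 Female NOD mice received 500 nmol test peptide in HBSS, i.p. and s.c., from 3 wk of age for 20 wk. Thereafter peptide was co-injected with ketotifen 3 mg/kg […] (13 mice). Controls were ketotifen only (15) and HBSS only (15).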

Ad = molecular target: T1, Ad (Mus musculus, UniProt P01921+P04228); assay: Competition for antigen presentation of OVA 323-339 to hybridoma DO11.10; assay type: cell-based
T1 sequence (P01921 28-265): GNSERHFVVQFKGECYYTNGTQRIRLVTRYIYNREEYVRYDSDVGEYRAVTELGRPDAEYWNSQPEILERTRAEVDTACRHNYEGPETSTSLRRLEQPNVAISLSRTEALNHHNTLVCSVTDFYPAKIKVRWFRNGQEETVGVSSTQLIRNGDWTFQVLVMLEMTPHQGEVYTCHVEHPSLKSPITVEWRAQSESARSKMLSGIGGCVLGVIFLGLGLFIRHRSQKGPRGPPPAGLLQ
T1 sequence (P04228 24-256): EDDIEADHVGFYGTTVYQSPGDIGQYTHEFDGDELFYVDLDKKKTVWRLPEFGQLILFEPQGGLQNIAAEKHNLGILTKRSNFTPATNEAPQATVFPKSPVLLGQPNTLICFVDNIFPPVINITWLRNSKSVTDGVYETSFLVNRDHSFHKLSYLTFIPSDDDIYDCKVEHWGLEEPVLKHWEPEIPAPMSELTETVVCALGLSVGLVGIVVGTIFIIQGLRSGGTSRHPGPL
Summary of the method: (§2)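 LK cells (2.5 × 10^4/well) served as APC. They were preincubated 24 h with antigenic peptide plus competitor peptide in RPMI 1640 with 10% FCS, then irradiated (2,000 rad) and washed. Hybridoma cells (5 × 10^4/well) were added for 24 h. Supernatant was transferred to 10^4 CTLL cells, and IL-2 was read as thymidine uptake over the last 4 h of the 24-h CTLL culture.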

Ag7 = assay: Screening: binding to Ag7; assay type: cell-based, mouse (NOD); conditions: screening of peptide panel
Ed = assay: Competition for antigen presentation of HEL 105-120 to hybridoma 1H11.3; assay type: cell-based, mouse; conditions: APC LK cells, 500 nM HEL 105-120, competitor up to 100 μM
Summary of the method: as §2

Ek = assay: Competition for antigen presentation of HEL 1-18 to hybridoma 2G7.1; assay type: cell-based, mouse; conditions: APC LK cells, 2 μM HEL 1-18, competitor up to 100 μM
Summary of the method: as §2

[5] = tested on: NOD class II MHC molecule Ag7; assay: Competition for antigen presentation of HEL 8-29 to T cell hybridoma 2D12.1; assay type: cell-based, mouse (NOD); conditions: APC NOD splenocytes, 80 nM HEL 8-29, competitor up to 100 μM
Summary of the method: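 NOD splenocytes (2.5 × 10^5/well) served as APC. They were held 24 h with antigenic peptide and competitor in RPMI 1640 + 10% FCS, then irradiated at 2,000 rad and washed before 5 × 10^4 hybridoma cells were added. After 24 h, supernatant went onto 10^4 CTLL cells. IL-2 was measured by thymidine incorporation during the final 4 h of the 24-h CTLL culture.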

[6] = tested on: NOD mice, spontaneous autoimmune diabetes; assay: Prevention of spontaneous diabetes in female NOD mice, first experiment; assay type: in vivo, mouse (NOD)
Summary of the method: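 Female NOD mice from an SPF in-house colony were dosed from 3 wk of age with 500 nmol peptide in HBSS, i.p. and s.c. at multiple sites. The schedule was five times weekly for 3 wk, five times weekly for 3 wk more, then twice weekly to 22-23 wk. Arms: test peptide (18 mice), nonbinding control peptide (12), HBSS (18). Monitoring began at 10 wk; blood glucose ≥200 mg/dl counted as diabetic.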

[7] = tested on: Ag7-restricted T cell response; conditions: cited from earlier work

CC(C)[C@H](NC(=O)[C@@H](NC(=O)[C@H](Cc1ccc(O)cc1)NC(=O)[C@@H](NC(=O)[C@H](N)Cc1ccc(O)cc1)[C@@H](C)O)[C@@H](C)O)C(=O)N[C@@H](Cc1c[nH]cn1)C(=O)N[C@@H](C)C(=O)N[C@@H](C)C(=O)N[C@@H](Cc1c[nH]cn1)C(=O)N[C@@H](C)C(=O)N[C@@H](Cc1ccc(O)cc1)C(=O)N[C@H](C(=O)N[C@@H](Cc1ccc(O)cc1)C(=O)N[C@@H](C(=O)O)[C@H](C)O)[C@@H](C)O [P1, yTYTVHAAHAYTYt] (H-[dY]TYTVHAAHAYTY[dT]-OH)
mortality (died/total) (NOD mice [1]): 6/18 | animals producing antibodies against the peptide [2]: 3 of 13 animals | peptide-specific IgG antibodies [3]: IgG | peptide-specific IgM antibodies [3]: no IgM | fraction of mice antibody negative ([3]; after 13 wk of treatment): Approximately half | mortality (NOD mice [4]; P1 mixed with ketotifen (3 mg/kg) after 20 wk of treatment): no mortality occurred | symptoms after adding ketotifen (NOD mice [4]; P1 mixed with ketotifen (3 mg/kg) after first signs of postinjection fatigue (20 wk of treatment)): symptomless | IC50 (Ad): ~20 µM

KMKMVHAAHAKMKM [P2]
binding to Ag7 (Ag7): fails to bind | mortality (died/total) (NOD mice [1]): 1/12 | effect on antigen presentation by Ed (Ed): not that by As7 and Ea | peptide-specific IgG antibodies [3]: no IgG | peptide-specific IgM antibodies [3]: exclusively of IgM isotype | fraction of mice nonresponders ([3]; chronic treatment): Approximately half | effect on antigen presentation by Ek (Ek): inhibited antigen presentation | effect on antigen presentation by Ag7 [5]: not that by As7 | plateau level of diabetic animals ([6]; by 22 wk of age, control groups (P2, 12 mice, or solvent)): 60% | effect on spontaneous diabetes (summary) ([6]; chronic administration from 3 wk of age on, female NOD mice): no effect on the disease | effect on antigen presentation by Ad (Ad; APC LK cells, 1 μM OVA 323-339, hybridoma DO11.10, competitor up to 100 μM): inhibited antigen presentation

sheep insuline: sheep insulin used as antigen in NOD mice
Ag7-restricted T cell response of NOD mice [7]: strong
